The record followed here is ChEMBL document CHEMBL3085674, “Synthesis of some dihydropyrimidine-based compounds bearing pyrazoline moiety and evaluation of their antiproliferative activity” (Eur J Med Chem, 2013).

What all share (format): functional, cell-based
One test deals with A549. Nature of the test: Antiproliferative activity against human A549 cells after 72 hrs by cell titer glo assay. To be noted: A549, 72 h. In outline: (§1)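 ATCC tumour cells kept in RPMI 1640 with 5% FBS, 2 mM glutamine, streptomycin and amphotericin at 37 °C, 5% CO2. Cells were trypsinised at 70–90% confluence and used only at >95% Trypan blue viability. Seeded at 5000 cells/well, rested 18–24 h, then dosed from DMSO stocks (0.1% DMSO final). ATP luminescence was read after 72 h. IC50 came from dose–response curves of 8 concentrations, four replicates each.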

Another test relates to HT-29. In words: Antiproliferative activity against human HT-29 cells after 72 hrs by cell titer glo assay. As to conditions: HT-29, 72 h. The method in brief:
as §1

The next test deals with MCF7. In words: Antiproliferative activity against human MCF7 cells after 72 hrs by cell titer glo assay. To be noted: MCF7, 72 h. The method in brief: as §1
(In general: ATP-based viability assays read luminescence as a measure of living cells.)

For a further test, the system named is MDA-MB-231. In words: Antiproliferative activity against human MDA-MB-231 cells after 72 hrs by cell titer glo assay. As to conditions: MDA-MB-231, 72 h. The method in brief:
as §1

SMILES strings stand for the structures.

For the molecule `Cn1c(N2N=C(c3ccccc3)CC2c2ccccc2)nc(-c2ccccc2)c(C#N)c1=O` (stereo unspecified), the IC50 in the test with A549 is 52.9 µM; in the test on HT-29, 2.49 µM; in the test with MCF7, 35.4 µM; in the test with MDA-MB-231 it was 3.99 µM.
Regarding `Cn1c(N2N=C(c3ccc(Cl)cc3)CC2c2ccccc2)nc(-c2ccccc2)c(C#N)c1=O` (stereo unspecified), the IC50 in the test on A549 was found to be 26.9 µM; in the test with HT-29 it was 6.6 µM; in the test on MCF7 it was 12.2 µM; in the test on MDA-MB-231, 10.6 µM.
For `COc1ccc(C2CC(c3ccccc3)=NN2c2nc(-c3ccc(Cl)cc3)c(C#N)c(=O)n2C)cc1` (stereo unspecified), the IC50 in the test on A549 is 23.8 µM; in the test with HT-29, 11 µM; in the test on MCF7 it was 52.4 µM; in the test with MDA-MB-231, 19.5 µM.
In the case of `Cn1c(N2N=C(c3ccccc3)CC2c2ccc(F)cc2)nc(-c2ccccc2)c(C#N)c1=O` (stereo unspecified), the IC50 turned out to be 39.2 µM in the test with A549, 8.15 µM with HT-29, 38.1 µM with MCF7 and 11.8 µM in the test on MDA-MB-231.
`Cn1c(N2N=C(c3ccccc3)CC2c2ccccc2)nc(-c2ccc(Cl)cc2)c(C#N)c1=O` (stereo unspecified): the IC50 in the test on A549 amounted to 28.1 µM; in the test with HT-29, 19.5 µM; with MCF7 it was 34.4 µM; with MDA-MB-231, 29.1 µM.
As to `Cn1c(N2N=C(c3ccccc3)CC2c2ccc(Cl)cc2)nc(-c2ccccc2)c(C#N)c1=O` (stereo unspecified), the IC50 in the test on A549 turned out to be 3.25 µM; in the test on HT-29 it was 19.2 µM; in the test on MCF7 it was 3.28 µM; in the test with MDA-MB-231 it was 28 µM.
On the same counts, the results for `COc1ccc(C2CC(c3ccc(Cl)cc3)=NN2c2nc(-c3ccccc3)c(C#N)c(=O)n2C)cc1` (stereo unspecified) are 6.07 µM, 9.12 µM, 4.8 µM and 11.1 µM.
As for `COc1ccc(C2CC(c3ccc(Cl)cc3)=NN2c2nc(-c3ccc(Cl)cc3)c(C#N)c(=O)n2C)cc1` (stereo unspecified), the IC50 was 35.6 µM in the test on A549, 15.1 µM in the test with HT-29, 27.3 µM in the test on MCF7 and 24.8 µM in the test with MDA-MB-231.
Take `Cc1ccc(C2=NN(c3nc(-c4ccc(Cl)cc4)c(C#N)c(=O)n3C)C(c3ccc(F)cc3)C2)cc1` (stereo unspecified): the IC50 came out at 35.6 µM with A549, 10.5 µM in the test on HT-29, 116 µM in the test on MCF7 and 19.3 µM in the test on MDA-MB-231.
On the same counts, the results for `COc1ccc(C2=NN(c3nc(-c4ccccc4)c(C#N)c(=O)n3C)C(c3ccc(OC)cc3)C2)cc1` (stereo unspecified) are 26.5 µM, 9.42 µM, 127 µM and 16.2 µM.
The corresponding values for `COc1ccc(C2=NN(c3nc(-c4ccc(Cl)cc4)c(C#N)c(=O)n3C)C(c3ccc(OC)cc3)C2)cc1` (stereo unspecified) are 39.7 µM, 18.2 µM, 99.8 µM and 28.3 µM.
On the same counts, the results for `COc1ccc(C2CC(c3ccccc3)=NN2c2nc(-c3ccccc3)c(C#N)c(=O)n2C)cc1` (stereo unspecified) are 1.76 µM, 14.7 µM, 18 µM and 12.8 µM.
With `Cn1c(N2N=C(c3ccc(Cl)cc3)CC2c2ccccc2)nc(-c2ccc(Cl)cc2)c(C#N)c1=O` (stereo unspecified), the IC50 came out at 43.9 µM with A549, 8.72 µM in the test on HT-29, 25.3 µM with MCF7 and 12.4 µM in the test on MDA-MB-231.
For `COc1cccc2c1C(=O)c1c(O)c3c(c(O)c1C2=O)C[C@@](O)(C(=O)CO)C[C@@H]3O[C@H]1C[C@H](N)[C@H](O)[C@H](C)O1` [DOXORUBICIN], the results for the IC50 in the test with A549 and with HT-29 were 3.13 µM and 2.75 µM, respectively.
As to `Cn1c(N2N=C(c3ccccc3)CC2c2ccc(Cl)cc2)nc(-c2ccc(Cl)cc2)c(C#N)c1=O` (stereo unspecified), the IC50 in the test on A549 turned out to be 24.7 µM; with HT-29 it was 15 µM; with MCF7, 46.3 µM; in the test on MDA-MB-231, 25.1 µM.
On to `Cc1ccc(C2=NN(c3nc(-c4ccccc4)c(C#N)c(=O)n3C)C(c3ccc(F)cc3)C2)cc1` (stereo unspecified), for which the IC50 in the test on A549 was found to be 2 µM; in the test with HT-29 it was 4.62 µM; in the test on MCF7, 23.1 µM; with MDA-MB-231 it was 5.1 µM.
The corresponding values for `Cn1c(N2N=C(c3ccccc3)CC2c2ccc(F)cc2)nc(-c2ccc(Cl)cc2)c(C#N)c1=O` (stereo unspecified) are 27.8 µM, 13.7 µM, 36.8 µM and 20.9 µM.

Usually IC50 stands for the concentration needed to halve the response being measured. Low readings indicate greater potency, high ones weaker potency.
